S100A4 MyoIIA: blocks human S100A4 binding to myosin IIA peptide. P26447. S100A4/TAMRA-MyoIIA peptide fluorescence polarization. inhibition, % at 10.7 µM. 360,000 tested, 0.14% active;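 active = mean inhibition of at least 70% across replicates, with every replicate also reaching that level; inconclusive = mean inhibition reaches 70% but some replicates fall short; inactive = mean inhibition below 70%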
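assay system = human S100A4 monomer with TAMRA-labelled myosin IIA peptide | also added = labelled myosin peptide probe, 5 nM | incubation = 5 min between mix addition and reading | control set = DMSO and TFP controls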
Env fusion inh: HIV envelope-mediated fusion inhibition; 360,000 tested, 1.1% active; HeLa-JRFL Env/CEM21 cell fusion, luciferase; inhibition, % at 12.3 µM;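 active = mean replicate inhibition score of at least 50 and every replicate individually at or above 50; inconclusive = only one of the two criteria met; inactive = mean below 50 and not all replicates reaching 50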;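 note: 0% = plate neutral controls and 100% = maraviroc near 300 nM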
E-selectin induc: induces E-selectin expression in human endothelial cells. HUVEC E-selectin immunofluorescence imaging; normalized: neutral wells 0, TNF-alpha wells 100. P16581. 260,000 tested, 0.37% active. AID 686992. activation, % at 7.58 µM;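 active = mean E-selectin-positive cell signal at least 10% of the positive control, reached in at least 60% of replicates, without over 20% cell loss; inconclusive = no rule given, readout overlaps actives, possibly toxicity-flagged; inactive = the rest, including those meeting only one limit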
Target sequence (P16581 whole entry, looked up): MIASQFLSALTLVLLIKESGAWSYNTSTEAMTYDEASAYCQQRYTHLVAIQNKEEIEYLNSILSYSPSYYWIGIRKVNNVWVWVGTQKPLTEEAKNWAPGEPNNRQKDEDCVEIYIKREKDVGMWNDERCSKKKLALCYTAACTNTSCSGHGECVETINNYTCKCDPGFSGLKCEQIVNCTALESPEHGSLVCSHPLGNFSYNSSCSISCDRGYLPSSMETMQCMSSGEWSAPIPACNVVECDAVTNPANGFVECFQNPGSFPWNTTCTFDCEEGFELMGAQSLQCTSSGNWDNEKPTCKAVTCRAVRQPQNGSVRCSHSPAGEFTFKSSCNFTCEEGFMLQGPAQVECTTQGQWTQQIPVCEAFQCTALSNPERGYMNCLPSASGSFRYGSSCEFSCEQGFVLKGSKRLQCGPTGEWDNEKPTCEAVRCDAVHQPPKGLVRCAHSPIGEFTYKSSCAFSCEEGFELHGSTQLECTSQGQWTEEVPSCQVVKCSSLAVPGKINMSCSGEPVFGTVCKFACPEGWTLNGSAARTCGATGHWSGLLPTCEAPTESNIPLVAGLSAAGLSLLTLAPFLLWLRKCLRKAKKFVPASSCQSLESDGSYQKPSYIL
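Material: HUVEC primary endothelial cells; Amount: 3,000 cells per well; Dosing: single concentration; Medium: EGM-2 growth medium on 0.1% gelatin-coated wells; Read-out basis: percent E-selectin-positive cells; Signal: immunofluorescence imaging; Control set: TNF-alpha, DMSO.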
F508del corr: correctors of CFTR F508del function in bronchial epithelial cells; activity (quench increase), % at 7.58 µM; 350,000 tested, 0.36% active; CFBE cells, YFP halide quenching; stimulated with forskolin plus potentiator P3; % fluorescence drop versus neutral controls;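 active = mean added fluorescence quench of at least 8% versus neutral control, with both replicates also reaching 8%; inconclusive = only one of the mean or replicate conditions met; inactive = mean below 8% and not both replicates reaching 8%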;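 note: cells transiently co-express mutant CFTR-F508del with the halide-sensitive YFP; corrector assay measuring rescue of mutant channel to the surface after 24 h compound exposure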
FGF22 binding: FGF22 (human) thermal shift binding. 340,000 tested, 1.5% active. recombinant FGF22 thermal shift, SYPRO orange fluorescence; percent of sucrose octasulfate shift, DMSO zero. activity (Tm shift, normalised), % at 9.99 µM. Q9HCT0. AID 651658;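 active = mean Tm shift, scaled 0 neutral to 100 positive control, at about 1.3% or above, every replicate too, limit read from the data; inconclusive = no clear call, values can overlap the other calls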
Target sequence (Q9HCT0 whole entry, looked up): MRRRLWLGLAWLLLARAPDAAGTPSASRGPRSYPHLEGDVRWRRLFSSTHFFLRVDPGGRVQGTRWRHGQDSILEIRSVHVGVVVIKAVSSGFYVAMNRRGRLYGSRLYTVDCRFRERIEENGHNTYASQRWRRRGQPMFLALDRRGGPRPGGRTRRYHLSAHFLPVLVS
* = called active by the depositor; ? = inconclusive; . = not tested or not shown; [ ] = dose if it differs, or a comment. A selection: hits, their analogues and other compounds. The true share with any hit is near 2.7%.

SMILES | S100A4 MyoIIA | Env fusion inh | E-selectin induc | F508del corr | FGF22 binding
C[C@@H]1CN([C@H](C)CO)C(=O)Cc2cc(NS(=O)(=O)c3ccc(F)cc3)ccc2O[C@H]1CN(C)S(=O)(=O)c1cccs1 | 12.2 | -5.8[16.7 µM] | -0.3 | -0.1 | 0.1
C[C@H]1CCCCO[C@H](CN(C)Cc2ccc3c(c2)OCO3)[C@@H](C)CN([C@@H](C)CO)C(=O)c2cc(NC(=O)CCC(F)(F)F)ccc2O1 | 0.1 | 7.0[16.7 µM] | 0.0 | -0.4 | 0.0
COc1cc(S(=O)(=O)NCc2ccncc2)ccc1Br | 0.4 | 64.5* | -0.8 | -1.1 | -0.1
Cc1ccc(S(=O)(=O)N2C[C@@H]3[C@H]4CC[C@H](C4)[C@@H]3[C@@H](C)[C@@H]2c2cn(Cc3ccccc3)c3ncccc23)cc1 | -0.7 | 18.2 | -2.8 | -2.4 | -0.1
Cc1ccc(S(=O)(=O)NNC(=O)c2ccccc2-n2cccc2)cc1 | -2.0 | -15.3 | 0.4 | 1.9 | 0.1
CCN(C1CCCCC1)S(=O)(=O)c1ccc(S(=O)(=O)NCCc2ccncc2)cc1 | . | 33.7 | . | . | .
O=C(N/C(=C\c1ccccc1)C(=O)N1CCN(CCO)CC1)c1ccccc1 | . | 78.6* | . | . | .
COc1ccc(OCC(=O)N/N=C/C=C/c2ccccc2)cc1 | -0.2 | 10.2 | 1.2 | 9.0* | 42.9*
CCCC#Cc1cnc2c(c1)C(=O)N([C@H](C)CO)C[C@H](C)[C@H](CN(C)C(=O)c1ccc3c(c1)OCO3)O2 | 6.0 | . | 0.4 | -2.0 | -0.3
Cc1cccc(C(=O)NNS(=O)(=O)c2ccccc2)c1O | -0.1 | 5.9 | . | -1.2 | 43.0*
Clc1ccc(-c2noc(CSc3nnc(-c4ccncc4)n3-c3ccccc3)n2)cc1 | . | 93.6* | . | . | .
COc1ccc2c3c(n(C)c2c1)[C@@H](CO)N(Cc1cccnc1)CC31CN(C(=O)c2cccnc2)C1 | 0.1 | . | 0.8 | -3.8 | .
COc1cc(/C=C2\CCCc3c2nc2ccccc2c3C(=O)O)cc(Br)c1O | 3.6 | 11.7 | . | -1.4 | 20.9*
CN(C)CC(=O)N1CC[C@@H]2[C@@H](CO)N(C)c3ccc(Br)cc3[C@@H]21 | . | . | ? | -1.7 | -0.2
CCN(CC)c1ccc(/C=N/NC(=O)c2nnn(-c3nonc3N)c2C(C)C)c(O)c1 | -3.7 | 62.4* | . | 2.3 | -0.2
CCCCCCCCN1C(=O)[C@H](CC(=O)NCc2cccs2)C[C@@]2(C(=O)OCC)CCCC=C12 | -5.9 | 88.2* | . | -0.6 | -0.1
NC1=NC(=O)/C(=C/c2cccc(F)c2)S1 | 3.3 | 12.8 | 54.2* | -2.8 | 0.2
Cc1c(NC(=O)c2ccc(C(C)(C)C)cc2)cccc1[N+](=O)[O-] | -2.4 | -1.5 | -0.4 | -0.5 | 0.2
COc1cc(/C=N/NS(=O)(=O)c2ccc(C)cc2)ccc1OCc1cccc(C(=O)O)c1 | 1.6 | 72.0* | . | -0.7 | 1.0
Cc1cc(C(C)(C)C)cc(C)c1S(=O)(=O)N1CC(=O)Nc2ccccc21 | -6.1 | 5.4 | 0.7 | 0.8 | 1.5*
CCN1C(=O)[C@H]2[C@@H](c3ccc(C)cc3)N3C(=O)N(c4cccc(Cl)c4)C(=O)[C@@]3(CC(C)C)[C@H]2C1=O | -1.6 | 8.5 | -0.1 | 0.0 | -0.2
Cc1ccc(S(=O)(=O)Nc2ccc3c(c2)CC(=O)N([C@@H](C)CO)C[C@H](C)[C@@H](CN(C)C)O3)cc1 | 1.8 | . | 0.0 | 0.4 | -0.2
COc1ccc(S(=O)(=O)N(C)C[C@@H]2Oc3ccc(NC(=O)C4CC4)cc3C(=O)N([C@@H](C)CO)C[C@@H]2C)cc1 | -1.3 | . | -0.3 | -1.3 | -0.1
COC(=O)[C@]12C[C@H](CC(=O)NCCC(C)C)C(=O)N(CCC3=CCCCC3)C1=C[C@H](C(C)(C)C)O[C@@H]2C | -1.9 | 58.9* | -0.3 | 1.6 | -0.8
COc1ccc(CC(=O)Nc2cc(Cl)ccc2C(=O)O)cc1 | 0.2 | -1.6 | 2.7 | 0.5 | 1.3
SMILES | S100A4 MyoIIA | Env fusion inh | E-selectin induc | F508del corr | FGF22 binding
CC1CCN(S(=O)(=O)c2ccc3c(ccn3CCC(=O)N3CCCCC3)c2)CC1 | -3.8 | 2.1 | . | -0.5 | 0.1
COCCNC(=O)COc1ccc(C)cc1C(=O)c1cc(C#N)c(=O)n(C2CC2)c1 | -4.0 | -6.2 | . | -0.4 | 44.4*
COc1cc(/C=N/NS(=O)(=O)c2ccc3ccccc3c2)ccc1OCc1ccc(C(=O)O)cc1 | 2.6 | 49.9 | 0.2 | -2.1 | .
CC(C)C[C@@]12C(=O)N(c3cccc(Cl)c3)C(=O)N1[C@H](c1ccc(Cl)cc1)[C@@H]1C(=O)N(C3CCCCC3)C(=O)[C@@H]12 | -1.2 | 67.4* | -0.1 | 1.9 | 1.6*
CCN(CC)C(=O)Cn1cc(C(=O)C(=O)N2CC=C(c3ccccc3)CC2)c2ccccc21 | -8.4 | 3.3 | 0.3 | 1.8 | 43.2*
CCCC(=O)Nc1ccc2c(c1)OC[C@H](C)N(C(=O)c1ccncc1)C[C@@H](C)[C@@H](OC)CN(C)C2=O | 2.6 | 7.8[16.7 µM] | 0.0 | -0.6 | 0.0
CO[C@H]1CN(C)C(=O)c2ccc(NS(C)(=O)=O)cc2OC[C@@H](C)N(C(=O)C2CCC2)C[C@H]1C | 23.5 | . | -0.2 | -2.2 | -0.4
Cc1nc2cc(NC(=O)CS(=O)(=O)c3ccccc3)ccc2s1 | -1.3 | 5.1 | -1.4 | -2.3 | 0.2
CCOc1ccccc1CNC(=O)CCn1ccc2cc(S(=O)(=O)N3CCCCC3)ccc21 | 2.1 | 61.5* | . | 1.9 | 0.2
C[C@H]1CCCCO[C@@H](CN(C)Cc2ccc(C(F)(F)F)cc2)[C@@H](C)CN([C@@H](C)CO)C(=O)c2cc(NC(=O)c3ccccc3)ccc2O1 | -2.9 | 68.9*[16.7 µM] | 0.0 | 1.3 | 0.1
CCOC(=O)c1c(NC(=O)CSc2ncccn2)sc2c1CCN(Cc1ccccc1)C2 | -4.9 | 5.6 | . | -4.3 | 42.9*
Nc1c(S(=O)(=O)c2ccccc2)cnc2c(-c3ccc(F)cc3)cnn12 | . | 68.0* | . | . | .
C[C@@H]1CN([C@@H](C)CO)S(=O)(=O)c2ccc(C3=CCCCC3)cc2O[C@@H]1CN(C)S(=O)(=O)c1ccc(F)cc1 | 8.0 | 62.5*[16.7 µM] | 0.4 | -0.4 | 0.6
c1ccc(Nc2cccc3c(Nc4ccccc4)cccc23)cc1 | -15.3 | 22.2 | -0.1 | -1.6 | 0.0
Cc1sc(NC(=O)Cc2ccc3c(c2)OCO3)nc1-c1ccc2c(c1)CCN2C(=O)c1ccccc1F | . | 73.7* | . | . | .
COc1cc(OC)cc(C(=O)NNC(=O)CCNC(=O)c2ccc(Br)cc2)c1 | -2.5 | 0.6 | . | -0.5 | 0.2
CCC(=O)Nc1c(C(=O)Nc2ccc3c(c2)OCCO3)oc2ccccc12 | 0.4 | -39.8 | -0.1 | -3.4 | 0.0
Cc1ccc(S(=O)(=O)N(Cc2cc3ccccc3[nH]c2=O)c2cccc(C)c2)cc1 | -4.3 | 23.2 | 1.9 | 14.4* | 0.1
CC1(C)NC(=O)N(CCCCOc2ccc(Cl)cc2C=O)C1=O | 0.2 | 14.4 | 3.7 | 0.3 | 43.1*
O=C(N/N=C/c1c[nH]c2ccccc12)c1ccccc1 | -3.5 | -15.6 | . | 0.9 | 0.0
COC(=O)[C@]1(CCS(=O)(=O)c2ccccc2)N=C(c2ccc(OCCCO)cc2)O[C@@H]1c1ccccc1CN=[N+]=[N-] | 6.2 | 33.5[16.7 µM] | . | 0.9 | -1.1
CCOC(=O)C1=C(CSc2nc3ccccc3s2)NC(=O)NC1c1ccc(OC)cc1 (stereo not given) | . | 73.1* | . | . | .

Screening data: PubChem BioAssay, Broad Institute
